Laboratory results: ChEMBL document CHEMBL1127382, “Synthesis of N-acetylglucosamine-modified ara-C and its effect on ovarian cancer cells” (1994)

Experiments:
Assay type in all cases: functional
G-401 [1] = assay: Tested in vitro against human ovarian cancer cells (G-401) for anticancer activity at dose 0 uM (Cell number 1*10 e-4)
How it was run: (§1)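 G-401 human ovarian cancer cells seeded at 5 × 10^4 cells/mL in serum-free medium, with or without compound at 0–100 μM. Cultured 3 days at 37 °C under 5% CO₂. Living cells were counted by trypan blue dye exclusion and reported as cell number (×10^-4).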

G-401 [2] = assay: Tested in vitro against human ovarian cancer cells (G-401) for anticancer activity at dose 0 uM in presence of + beta galactosidase (Cell number 1*10 e-4)
How it was run: (§2)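 G-401 human ovarian cancer cells seeded at 5 × 10^4 cells/mL in serum-free medium with compound (0–100 μM) plus E. coli β-galactosidase at 1 unit/mL. Cultured 3 days at 37 °C under 5% CO₂. Viable cells were counted by trypan blue exclusion and reported as cell number (×10^-4).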

G-401 [3] = assay: Tested in vitro against human ovarian cancer cells (G-401) for anticancer activity at dose 1 uM (Cell number 1*10 e-4); how it was run: as §1
G-401 [4] = assay: Tested in vitro against human ovarian cancer cells (G-401) for anticancer activity at dose 1 uM in presence of + beta galactosidase (Cell number 1*10 e-4); how it was run: as §2
G-401 [5] = assay: Tested in vitro against human ovarian cancer cells (G-401) for anticancer activity at dose 10 uM (Cell number 1*10 e-4); how it was run: as §1
G-401 [6] = assay: Tested in vitro against human ovarian cancer cells (G-401) for anticancer activity at dose 10 uM in presence of + beta galactosidase (Cell number 1*10 e-4); how it was run: as §2
G-401 [7] = assay: Tested in vitro against human ovarian cancer cells (G-401) for anticancer activity at dose 100 uM (Cell number 1*10 e-4); how it was run: as §1
G-401 [8] = assay: Tested in vitro against human ovarian cancer cells (G-401) for anticancer activity at dose 100 uM in presence of + beta galactosidase (Cell number 1*10 e-4); how it was run: as §2

Compound | Cell number (G-401 [1]) | Cell number (G-401 [2]) | Cell number (G-401 [3]) | Cell number (G-401 [4]) | Cell number (G-401 [5]) | Cell number (G-401 [6]) | Cell number (G-401 [7]) | Cell number (G-401 [8])
Nc1ccn([C@@H]2O[C@H](CO[C@@H]3O[C@H](CO)[C@H](O)[C@H](O)[C@H]3O)[C@@H](O)[C@@H]2O)c(=O)n1 | 55 | 46 | 41 | 15 | 38 | 6 | 56 | 2
Nc1ccn([C@@H]2O[C@H](CO)[C@@H](O)[C@@H]2O)c(=O)n1 [CYTARABINE] | 55 |  | 0 |  | 0 |  | 0 | 
